Data set [1] concerns the target T1, C-C chemokine receptor type 3 (Homo sapiens, UniProt P51677).
T1 sequence (P51677 whole entry): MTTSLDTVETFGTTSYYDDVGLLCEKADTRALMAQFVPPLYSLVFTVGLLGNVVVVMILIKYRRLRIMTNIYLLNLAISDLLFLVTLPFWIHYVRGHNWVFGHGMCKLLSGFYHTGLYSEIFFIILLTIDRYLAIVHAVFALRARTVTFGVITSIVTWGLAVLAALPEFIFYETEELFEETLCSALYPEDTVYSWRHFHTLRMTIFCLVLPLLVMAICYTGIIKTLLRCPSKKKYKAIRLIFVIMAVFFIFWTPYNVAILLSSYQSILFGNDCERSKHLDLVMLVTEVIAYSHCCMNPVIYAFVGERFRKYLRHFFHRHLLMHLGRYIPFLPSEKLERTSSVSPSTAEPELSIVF
Kind of data set: (§1) In vitro binding activity against C-C chemokine receptor type 3 using [35S]GTP-gamma-S, as radioligand. The class given is functional.

Data set [2] concerns the target T2, C-C chemokine receptor type 3 (Homo sapiens) (UniProt P51677).
T2 sequence (whole entry): T1 sequence (P51677 whole entry)
In words: In vitro percent increase over basal binding of [35S]-GTP-gamma S against C-C chemokine receptor type 3 at 10 uM. The class given is functional. A digest of the protocol:
(§2)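 [³⁵S]GTPγS binding to CCR3 receptor-membrane preparations in excess GDP, testing for agonism. E_max % is the percent rise over basal [³⁵S]GTPγS binding at 10 μM compound, expressed as a percent of the maximal response to 100 nM eotaxin.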

The target of data set [3] is T2, C-C chemokine receptor type 3 (Homo sapiens). The data set is described as §1. The class given is functional. To be noted: concentration not given here.
The target is the same in data set [4]. In words: In vitro percent inhibition against C-C chemokine receptor type 3 using [35S]GTP-gamma-S, as radioligand at 1 uM. The class given is functional. Background: GTPγS is a poorly hydrolysed GTP analogue; its binding reports G protein activation.
Data set [5] has the same target. Kind of data set: In vitro percent inhibition against C-C chemokine receptor type 3 using [35S]GTP-gamma-S, as radioligand; at 1 uM. The format is functional.
Data set [6] is described as follows: Inhibitory concentration against CREM 3 cell line using calcium flux assay at 37 C at 7.4 pH with compound dissolved in DMSO. The note with it: CREM3. The class given is functional, cell-based. An outline of the steps:
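CREM3 cells (rat Y3 line transfected with human CCR3) were used at 37 °C. Compounds were dissolved in DMSO and diluted in pH 7.4 HBSS containing HEPES, BSA and probenecid.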
(In general: Calcium assays in cells follow changes in intracellular calcium, usually with a dye or a luminescent sensor.)

The nature of data set [7]: In vivo Area under curve in rat at 3 mg/kg after IV administration. The format is ADME, organism-based. On the set-up: dose 3 mg/kg, route intravenous.
Data set [8] has as its target T2, C-C chemokine receptor type 3 (Homo sapiens). In words: In vitro percent increase over basal binding of [35S]-GTP-gamma S against C-C chemokine receptor type 3. The class given is functional. An outline of the steps:
as §2

Data set [9] shares this target. In words: In vitro binding activity against C-C chemokine receptor type 3 using [35S]GTP-gamma-S, as radioligand at 1 uM. The class given is functional.

Several values for one entry are separate records, joined by “and”; a condition that tells them apart may be missing. Identical values can stand only once.

Results on 28 compounds are retold here after ChEMBL document CHEMBL1139618, “The synthesis of substituted bipiperidine amide compounds as CCR3 ligands: antagonists versus agonists” (Bioorg Med Chem Lett, 2005).

In data set [1], `O=C(NCC1CCCN(C2CCN(Cc3cc(Cl)ccc3Cl)CC2)C1)c1ccc2ncccc2c1` (stereo not drawn) registered a Ki of 391 nM. In addition, the Emax in [2] is 45%.
`O=C(NCC1CCCN(C2CCN(Cc3ccc(Cl)c(Cl)c3)CC2)C1)c1ccccc1Cl` (stereo not drawn) gave an inhibition in [3] of 27%.
In turn, `CC(=O)NCC1CCCN(C2CCN(Cc3ccc(Cl)c(Cl)c3)CC2)C1` (stereo not drawn) showed a Ki in [1] of 533 nM.
Still for that read-out and setting: the same measure for `O=C(NCC1CCCN(C2CCN(Cc3ccc(Cl)c(Cl)c3)CC2)C1)c1cccc2[nH]ccc12` (stereo not drawn): 36 nM.
Compound `O=C(Nc1ccc(Cl)c(Cl)c1)NN1CCC(N2CCCC(CNC(=O)c3ccc4ncccc4c3)C2)CC1` (stereo not drawn) yielded an inhibition in data set [4] of 6%.
Take `O=C(NCC1CCCN(C2CCN(C(=O)c3ccc(Cl)c(Cl)c3)CC2)C1)c1ccc2ncccc2c1` (stereo not drawn): in data set [5], the inhibition is 20%.
Turning to `O=C(NCC1CCCN(C2CCN(Cc3cc(Cl)cc(Cl)c3)CC2)C1)c1ccc2ncccc2c1` (stereo not drawn), affinity in [1] was put at a Ki of 398 nM. Besides, the Emax in [2] was 45%.
Turning to `O=C(NCC1CCCN(C2CCN(Cc3ccc(Cl)c(Cl)c3)CC2)C1)c1ccc2ncccc2c1` (stereo not drawn), the concentration for half-maximal inhibition (IC50) in [6] was found to be 215 nM. This compound registered an inhibitory constant (Ki) in data set [1] of 23 nM. The compound also displayed an exposure (AUC) in [7] of 264 ng·h/mL. Also, in data set [2], the Emax is -7%.
`CC(c1ccc(Cl)c(Cl)c1)N1CCC(N2CCCC(CNC(=O)c3ccc4ncccc4c3)C2)CC1` (stereo not drawn): the affinity in [1], expressed as Ki, was 74 nM. The Emax in data set [2] was -12%.
In [1], `CC1(N2CCCC(CNC(=O)c3ccc4ncccc4c3)C2)CCN(Cc2ccc(Cl)c(Cl)c2)CC1` (stereo not drawn) gave a Ki of 50 nM. In addition, in [8], the Emax turned out to be 8%.
In turn, `O=C(NCC1CCCN(C2CCN(Cc3ccc(Cl)c(Cl)c3)CC2)C1)c1ccc2ccccc2c1` (stereo not drawn) showed an inhibition constant Ki in [1] of 48 nM.
Same read-out and setting: the same measure for `Cc1ccccc1CC(=O)NCC1CCCN(C2CCN(Cc3ccc(Cl)c(Cl)c3)CC2)C1` (stereo not drawn): 86 nM.
On the same count and under the same terms, the same measure for `Cc1ccccc1C(=O)NCC1CCCN(C2CCN(Cc3ccc(Cl)c(Cl)c3)CC2)C1` (stereo not drawn): 60 nM; for `O=C(NCC1CCCN(C2CCN(C(=O)Cc3ccc(Cl)c(Cl)c3)CC2)C1)c1ccc2ncccc2c1` (stereo not drawn): 767 nM; for `O=C(NCC1CCCN(C2CCN(Cc3ccc(Cl)c(Cl)c3)CC2)C1)C1CCCCC1` (stereo not drawn): 107 nM.
Take `CC1CN(Cc2ccc(Cl)c(Cl)c2)CCC1N1CCCC(CNC(=O)c2ccc3ncccc3c2)C1` (stereo not drawn): the Ki in data set [1] came out at 7.3 nM. In addition, the Emax in data set [8] is 96%.
For `O=C(NCC1CCCN(C2CCN(Cc3ccc(Cl)c(Cl)c3)CC2)C1)c1ccc2[nH]ccc2c1` (stereo not drawn), in [1], the Ki is 29 nM.
Same read-out and setting: the same measure for `COc1ccccc1C(=O)NCC1CCCN(C2CCN(Cc3ccc(Cl)c(Cl)c3)CC2)C1` (stereo not drawn): 92 nM.
`O=C(NCC1CCCN(C2CCN(CCc3ccc(Cl)c(Cl)c3)CC2)C1)c1ccc2ncccc2c1` (stereo not drawn) came in with a Ki in data set [1] of 180 nM. In data set [2], the Emax is 2%.
In data set [1], `O=C(NCC1CCCN(C2CCN(Cc3ccc(Cl)c(Cl)c3)CC2)C1)c1nccc2ccccc12` (stereo not drawn) returned a Ki of 34 nM. This counts as double-digit nanomolar.
Still for that read-out and setting: the same measure for `O=C(NCC1CCCN(C2CCN(Cc3ccc(Cl)c(Cl)c3)CC2)C1)c1cnnc2ccccc12` (stereo not drawn): 99 nM.
For the compound `O=C(NCC1CCCN(C2CCN(Cc3ccccc3Cl)CC2)C1)c1ccc2ncccc2c1` (stereo not drawn), the inhibition in data set [9] is 36%.
For the compound `O=C(NCC1CCCN(C2CCN(Cc3ccc(Cl)c(Cl)c3)CC2)C1)c1ccc2nc[nH]c2c1` (stereo not drawn), in data set [1], the affinity corresponds to a Ki of 47 nM.
The same measure, in the same setting: then `O=C(NCC1CCCN(C2CCN(Cc3ccc(Cl)c(Cl)c3)CC2)C1)c1cccc2cccnc12` (stereo not drawn), with 30 nM and 36 nM; and `O=C(NCC1CCCN(C2CCN(Cc3ccc(Cl)c(Cl)c3)CC2)C1)c1cccc2ccccc12` (stereo not drawn), with 58 nM.
Still for that read-out and setting: the same measure for `O=C(NCC1CCCN(C2CCN(Cc3ccc(Cl)c(Cl)c3)CC2)C1)c1ccnc2ccccc12` (stereo not drawn): 80 nM.
For the compound `O=C(NCC1CCCN(C2CCN(CC3CCCCC3)CC2)C1)c1ccc2ncccc2c1` (stereo not drawn), the inhibition in data set [4] is 17%.
Regarding `O=C(NCC1CCCN(C2CCN(Cc3ccc(Cl)cc3)CC2)C1)c1ccc2ncccc2c1` (stereo not drawn), the Ki in data set [1] came out at 95 nM. The Emax in data set [2] was -8%.

In general, Ki refers to the equilibrium dissociation constant of an inhibitor or competing ligand from its target. A high value points to lower affinity. As a reminder, the Emax is the maximal effect, on the per cent scale that the assay sets. As usually defined, the inhibition is the drop in the measured response relative to a control, in per cent. Low readings indicate a weak effect, high ones a strong effect. The term IC50 denotes the concentration needed to halve the response being measured. As a reminder, the AUC is the area under the concentration-time curve, a measure of exposure.
